13 compounds from ChEMBL document CHEMBL1125511, “Molecular determinants of the platelet aggregation inhibitory activity of carbamoylpiperidines” (J Med Chem, 1992) can be followed below.

Each structure is given as a SMILES string.

One may read the logP as a log measure of how a compound divides between an organic and an aqueous phase. For orientation: IC50 means the midpoint of a concentration-inhibition curve. The low end stands for greater potency in that assay, the high end for weaker potency in that assay.

Data set [1] in a line: Partition coefficient (logP). The data set is classed as physicochemical. The following applies: octanol/water.
The species named for data set [2] is Homo sapiens. The data set can be described thus: Concentration required to inhibit ADP-induced platelet aggregation by 50%.
The species named for data set [3] is Homo sapiens. Briefly: Concentration inhibits collagen-induced platelet aggregation by 50%(Human blood). It counts as functional. The method, boiled down: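 Human platelets from citrated PRP washed in HEPES-buffered saline pH 7.4 (EGTA 5 mM, PGE1 1 μM), aequorin-loaded, resuspended with 1 mM MgCl2 and 1 mM CaCl2 at (3-4) × 10^5 platelets/μL. Fibrinogen 1.2 μg added, 37 °C, 1100 rpm stirring. Compound in 95% ethanol added 1 min before collagen (5 μg). Aggregation recorded 5 min. IC50 from linear regression of IC% on log concentration.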

As to `CCN(CC)CC1CCCN(Cc2ccc(CN3CCCC(CN(CC)CC)C3)cc2)C1` (stereo unspecified), the logP in data set [1] (read-out: logP) turned out to be 4.8. In addition, in data set [2] (Homo sapiens), it took 1560 µM to reach half-maximal inhibition (IC50).
On to `CCCCN(C)C(=O)C1CCCN(Cc2ccc(CN3CCCC(C(=O)N(C)CCCC)C3)cc2)C1` (stereo unspecified), for which, in data set [1] (read-out: logP), the log partition coefficient (logP) was 4.52. The IC50 in data set [2] (Homo sapiens) came to 22.1 µM.
For `CCN(Cc1ccccc1)C(=O)C1CCCN(Cc2ccc(CN3CCCC(C(=O)N(CC)Cc4ccccc4)C3)cc2)C1` (stereo unspecified), in data set [1] (read-out: logP), the logP was determined as 5.76. Moreover, in data set [2] (Homo sapiens), the IC50 was 37.7 µM.
As to `Br.Br.CCCCCCCCCCNC(=O)C1CCCN(Cc2ccc(CN3CCCC(C(=O)NCCCCCCCCCC)C3)cc2)C1` (stereo unspecified), the logP in data set [1] came out at 10.202. The same compound gave a concentration for half-maximal inhibition (IC50) in data set [2] (Homo sapiens) of 862 µM.
Take `O=C(NCc1ccccc1)C1CCCN(Cc2ccc(CN3CCCC(C(=O)NCc4ccccc4)C3)cc2)C1` (stereo unspecified): in data set [1] (read-out: logP), the logP stood at 4.18. Besides, the midpoint of inhibition in data set [2] (Homo sapiens), the IC50, lay at 53.6 µM.
For `CCCCN(CCCC)C(=O)C1CCCN(Cc2ccc(CN3CCCC(C(=O)N(CCCC)CCCC)C3)cc2)C1` (stereo unspecified), in data set [1] (read-out: logP), the lipophilicity (logP) came out at 7.63. This compound also registered a half-inhibitory concentration (IC50) in data set [2] (Homo sapiens) of 58.7 µM.
The like results for `CCCN(Cc1ccccc1)C(=O)C1CCCN(Cc2ccc(CN3CCCC(C(=O)N(CCC)Cc4ccccc4)C3)cc2)C1` (stereo unspecified) were, in that order, 6.79 and 72.9 µM.
The corresponding values for `CN(Cc1ccccc1)C(=O)C1CCCN(Cc2ccc(CN3CCCC(C(=O)N(C)Cc4ccccc4)C3)cc2)C1` (stereo unspecified) are 4.72 and 27.3 µM.
For `O=C(C1CCCN(Cc2ccc(CN3CCCC(C(=O)N(Cc4ccccc4)Cc4ccccc4)C3)cc2)C1)N(Cc1ccccc1)Cc1ccccc1` (stereo unspecified), the logP in data set [1] (read-out: logP) was 8.03.
As for `CCN(CC)C(=O)C1CCCN(Cc2ccc(CN3CCCC(C(=O)N(CC)CC)C3)cc2)C1` (single isomer, unassigned; (-)), the IC50 in data set [2] was 233 µM; in data set [3], 199 µM.
On to `CCN(CC)C(=O)C1CCCN(Cc2ccc(CN3CCCC(C(=O)N(CC)CC)C3)cc2)C1` (stereo in doubt; 3a), for which the lipophilicity (logP) in data set [1] (read-out: logP) was found to be 3.48. For the same compound, the IC50 in data set [2] turned out to be 44.5 µM; in data set [3] it was 20.2 µM.
On to `CCN(CC)C(=O)C1CCCN(Cc2ccc(CN3CCCC(C(=O)N(CC)CC)C3)cc2)C1` (stereo in doubt; 3a-B (0)), for which the IC50 came to 41.4 µM in data set [2] and 65.7 µM in data set [3].
For `CCN(CC)C(=O)C1CCCN(Cc2ccc(CN3CCCC(C(=O)N(CC)CC)C3)cc2)C1` (stereo in doubt; 3a-C (+)), the concentration for half-maximal inhibition (IC50) was determined as 15.3 µM in data set [2] and 10.7 µM in data set [3].
